Fewer inactive variants are shown than the library holds.
B1: tRNA (parent)
chain: GUUCCGUUGGCGUAAUGGUAACGCGUCUCCCUCCUAAGGAGAAGACUGCGGGUUCGAGUCCCGUACGGAACG

Variants of: B1
Assay: yeast fitness relative to wild type (ratio to wild type); higher = fitter; tRNA-Arg(CCU), competitive growth, 37 C, YPD
How it was run: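 Variants of the tRNA-Arg(CCU) gene were chemically synthesised with a 3% per-site mutation rate across 69 sites and placed at the native genomic locus in Saccharomyces cerevisiae. Six parallel replicates of the pooled strains were competed in YPD at 37°C for 24 hours, and gene amplicons from the start and end populations were read by 100-nucleotide paired-end sequencing. Darwinian fitness relative to wild type was derived from changes in genotype frequencies. Genotypes required ≥ 100 starting reads, and estimates < 0.5 were set to 0.5.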

Compared with G17C G48C G67C, G17C G18C is higher in yeast fitness: ≤ 0.5 for the first, 0.576 for the second.

Going from G17C C27U C34U A42U to G17C C22A U32C, the yeast fitness rises from ≤ 0.5 to 0.553.

Compared with G18A C29U C31A C66U, G18A C22G C27G C49U G58A is higher in yeast fitness: ≤ 0.5 for the first, 0.608 for the second.

Compared with G17C U28C C55A C60A, G17C C49G is higher in yeast fitness: ≤ 0.5 for the first, 0.743 for the second.

G18A C27U C31A and G17A U54C U59C C61G cannot be ordered by yeast fitness: ≤ 0.5 for the first, ≤ 0.5 for the second.

First: G17A U28C C46U G63A
Second: G17A G52A
The yeast fitness of the first is lower: ≤ 0.5 for the first, 0.549 for the second.

G17C C30G C33G and G17C G51C C66U cannot be ordered by yeast fitness: ≤ 0.5 for the first, ≤ 0.5 for the second.

Compared with G18A A20U C29G A37U, G18A C33U A57G is lower in yeast fitness: 0.563 for the first, ≤ 0.5 for the second.

First: G17A U32G
Second: G17A U32C
The yeast fitness of the first is lower: 0.572 for the first, 0.704 for the second.

First: G18A C30G G44C
Second: G17A U59C
The yeast fitness of the first is higher: 0.646 for the first, 0.62 for the second.

Going from G18A A20U C31U to G18A C30U A40G C46U, the yeast fitness falls from 0.545 to ≤ 0.5.

First: G18A A57G G58C
Second: G18A C27A
The yeast fitness of the first is lower: 0.63 for the first, 0.726 for the second.

Compared with G18A A57U G58C, G17A C46U is higher in yeast fitness: ≤ 0.5 for the first, 0.878 for the second.

Compared with G17A C46G, G17C G18C C30G U53A U64G is lower in yeast fitness: 0.712 for the first, ≤ 0.5 for the second.

Compared with G17A C62U, G17A C62A is lower in yeast fitness: 0.736 for the first, 0.558 for the second.

Going from G18A C24G C27U C62U to G18A A20C C34U A36U G39C, the yeast fitness rises from ≤ 0.5 to 0.539.

Going from G18A A21U U32A G56A to G17A C60G C61G, the yeast fitness falls from 0.561 to ≤ 0.5.

G18A C22A U28C A40C and G17C U26G G39C A40U cannot be ordered by yeast fitness: ≤ 0.5 for the first, ≤ 0.5 for the second.

First: G17C U19A C49G
Second: G17C C33G U59G A69U
The yeast fitness of the first is lower: 0.517 for the first, 0.665 for the second.

First: G17C A37G G56C
Second: G17A C30G
The yeast fitness of the first is lower: ≤ 0.5 for the first, 0.604 for the second.

Compared with G17A C30G C61G, G17C A42C is higher in yeast fitness: ≤ 0.5 for the first, 0.618 for the second.

Compared with G17A G25A, G17C A36G C66U A69C is lower in yeast fitness: 0.886 for the first, 0.803 for the second.

First: G18A C34U A36G
Second: G17C U19A A36C A37U C60G G67C
The yeast fitness of the first is higher: 0.525 for the first, ≤ 0.5 for the second.

Going from G17C G18C U19G C24G to G18A A40G, the yeast fitness rises from ≤ 0.5 to 0.74.

Going from G18A A36C G48A to G17C C30G A57C C61G, the yeast fitness rises from ≤ 0.5 to 0.613.

First: G17C C22G C30U G41C
Second: G17C C34U
The yeast fitness of the first is higher: 0.612 for the first, 0.529 for the second.

G17C C30G C49U A57C C61G and G17A C29U U35G A37C G38C A65C cannot be ordered by yeast fitness: ≤ 0.5 for the first, ≤ 0.5 for the second.

G17C C24G G63C and G17C G25C U26A C29G A36U G39A C46U C55U cannot be ordered by yeast fitness: ≤ 0.5 for the first, ≤ 0.5 for the second.

Going from G17C C30G C60G G63A A65U C66U to G17C C31A, the yeast fitness rises from 0.549 to 0.551.

G18A C31A G56C A69C and G17U U35C A37U A57C cannot be ordered by yeast fitness: ≤ 0.5 for the first, ≤ 0.5 for the second.

G18A C27A G68C and G17C U35C G51A C66G cannot be ordered by yeast fitness: ≤ 0.5 for the first, ≤ 0.5 for the second.

First: G17C G23C
Second: G18A A40U A42U A65C
The yeast fitness of the first is lower: 0.517 for the first, 0.534 for the second.

G18A A20U A42G and G17A U26G C29G C62U A70G cannot be ordered by yeast fitness: ≤ 0.5 for the first, ≤ 0.5 for the second.

Compared with G17A C33U, G17C C31G A45C U54C C55A is lower in yeast fitness: 0.607 for the first, ≤ 0.5 for the second.

First: G17A G18A
Second: G17A G18C
The yeast fitness of the first is higher: 0.65 for the first, 0.63 for the second.

G18A C24A C31A and G17C G25C C30U A65C cannot be ordered by yeast fitness: ≤ 0.5 for the first, ≤ 0.5 for the second.

Going from G17A C31A U32A to G18A A37G C61U, the yeast fitness falls from 0.62 to ≤ 0.5.

First: G18A C30G G38C
Second: G17A G68A
The yeast fitness of the first is lower: 0.529 for the first, 0.81 for the second.

Going from G17A G68C to G18A A42C A69U, the yeast fitness falls from 0.928 to 0.542.

Compared with G17A C30G A45G A65U, G17C A43U is higher in yeast fitness: ≤ 0.5 for the first, 0.589 for the second.

G17C C22G U26C U47A C66G and G17C A42G A70G cannot be ordered by yeast fitness: ≤ 0.5 for the first, ≤ 0.5 for the second.

G17C C49U G63C and G17C G18C C31G A42G cannot be ordered by yeast fitness: ≤ 0.5 for the first, ≤ 0.5 for the second.

G17C A21G U59G A65C and G18A C46U C49U U59C G68A cannot be ordered by yeast fitness: ≤ 0.5 for the first, ≤ 0.5 for the second.

Compared with G18A A42C G48A C60A, G17C A21G C27U C33G A42U is higher in yeast fitness: ≤ 0.5 for the first, 0.621 for the second.

Going from G17C G56C A57G G68U to G17C C46G, the yeast fitness rises from 0.571 to 0.747.

First: G17C C24U A36G
Second: G17C G48C
The yeast fitness of the first is lower: 0.607 for the first, 0.709 for the second.

G17C G18C G63C U64C and G18A C31G U47C cannot be ordered by yeast fitness: ≤ 0.5 for the first, ≤ 0.5 for the second.

Compared with G17A C66A, G17C A21G U26G is lower in yeast fitness: 0.647 for the first, ≤ 0.5 for the second.

First: G17C C33G A70G
Second: G17A C61A G63A G67A
The yeast fitness of the first is lower: ≤ 0.5 for the first, 0.542 for the second.

Going from G18A C34U to G17C A20U C27U U53C, the yeast fitness rises from ≤ 0.5 to 0.619.

First: G18A C22A A37C G41C C55G U64A
Second: G17C C29G A37C U64C
The yeast fitness of the first is lower: ≤ 0.5 for the first, 0.771 for the second.

First: G17C C27U C61A
Second: G17C A37U A42U C49G G51A C61U
The yeast fitness of the first is higher: 0.537 for the first, ≤ 0.5 for the second.

Compared with G17A C33G A40U A45G A65G, G17C C24A A45C is higher in yeast fitness: ≤ 0.5 for the first, 0.508 for the second.

Going from G17A U28A A37G to G17A C30U A57C A69C, the yeast fitness rises from ≤ 0.5 to 0.688.

First: G17C C33G G48U
Second: G17C U32A C46A
The yeast fitness of the first is lower: ≤ 0.5 for the first, 0.582 for the second.

Compared with G17C U19C A40G U47G, G17C C24G C34U is higher in yeast fitness: ≤ 0.5 for the first, 0.527 for the second.

G17C C29A A36G A43U and G17C C22A U28C A40G A45C C66G A69U cannot be ordered by yeast fitness: ≤ 0.5 for the first, ≤ 0.5 for the second.

G17A C61G G68A and G17C C30G C55G A70G cannot be ordered by yeast fitness: ≤ 0.5 for the first, ≤ 0.5 for the second.

G18A A40C U47G A65C and G18A C34U A40G U47C cannot be ordered by yeast fitness: ≤ 0.5 for the first, ≤ 0.5 for the second.

Compared with G18A A43U, G17A G50C is higher in yeast fitness: 0.637 for the first, 0.647 for the second.

Compared with G17A U28G C30G A40C A42U, G18A A45C C49U is higher in yeast fitness: ≤ 0.5 for the first, 0.667 for the second.

First: G18A C29U
Second: G17C G25C G50A U59C G68A
The yeast fitness of the first is higher: 0.813 for the first, ≤ 0.5 for the second.

G17A C30G A45G C61G and G17C C24A A36U G41C cannot be ordered by yeast fitness: ≤ 0.5 for the first, ≤ 0.5 for the second.

G17C G25C C66U and G17C G23A G25C C29G A36U G39A C46U C55U cannot be ordered by yeast fitness: ≤ 0.5 for the first, ≤ 0.5 for the second.

First: G17C U47C
Second: G17A C60G
The yeast fitness of the first is higher: 0.711 for the first, 0.586 for the second.

Compared with G17C A36G A57G C66U A69C, G18A A20U C62A A70C is lower in yeast fitness: 0.59 for the first, 0.552 for the second.

Compared with G18A C31A, G17A U26C is higher in yeast fitness: 0.554 for the first, 0.784 for the second.

G17A C30A A57U G58A and G17C A40G G41A G56C cannot be ordered by yeast fitness: ≤ 0.5 for the first, ≤ 0.5 for the second.

Going from G17C A20U G52C to G17C C62U A65C, the yeast fitness rises from ≤ 0.5 to 0.593.

First: G17A C30G C46U G63C C66U
Second: G17C A36G A45G
The yeast fitness of the first is lower: ≤ 0.5 for the first, 0.505 for the second.

First: G18A A20G A69U
Second: G17A U54A A70G
The yeast fitness of the first is higher: 0.542 for the first, ≤ 0.5 for the second.

First: G18A C24G G38C
Second: G17C U54C
The yeast fitness of the first is higher: 0.724 for the first, 0.536 for the second.

Compared with G17C G18C A20G C30A G50A A69C, G17C C22A C31G C55G G68A is higher in yeast fitness: ≤ 0.5 for the first, 0.587 for the second.

G17C C24G U28A C30U C49U A65U A69C and G17C A20U A42U G67A cannot be ordered by yeast fitness: ≤ 0.5 for the first, ≤ 0.5 for the second.

Compared with G17A C31U U54G, G17C A45U A65C is lower in yeast fitness: 0.639 for the first, ≤ 0.5 for the second.

Compared with G17U A40U A42U C49G G51A C66A G68C, G17C C22A C31G C55G A70U is lower in yeast fitness: 0.536 for the first, 0.527 for the second.

G17A C31G C49G and G17C A20C C49U G52A C61A C62G cannot be ordered by yeast fitness: ≤ 0.5 for the first, ≤ 0.5 for the second.

Compared with G17C A57G, G17C A42C C61A is lower in yeast fitness: 0.68 for the first, ≤ 0.5 for the second.

G17C C33U A43G and G18A C30G cannot be ordered by yeast fitness: ≤ 0.5 for the first, ≤ 0.5 for the second.

Going from G17A U19A C24U G25C to G17C A37G A40C, the yeast fitness rises from ≤ 0.5 to 0.619.

First: G17A G18A A42C C55U
Second: G18A C29U C30U A57G
The yeast fitness of the first is higher: 0.508 for the first, ≤ 0.5 for the second.

Going from G18A A42C C61A to G17U C29G, the yeast fitness rises from ≤ 0.5 to 0.544.

First: G17C G56C
Second: G17C G56A
The yeast fitness of the first is lower: 0.633 for the first, 0.709 for the second.

With G17C C33U the yeast fitness was 0.556.

From the RNAGym collection of RNA variant scans (doi:10.1126/science.aae0568)
